From ChEMBL document CHEMBL1141882, “Synthesis and biological testing of purine derivatives as potential ATP-competitive kinase inhibitors” (J Med Chem, 2005)

Columns and labels:
[1] = target: Tyrosine-protein kinase Lck (Homo sapiens) (UniProt P06239); experiment: Inhibition of human lymphocyte protein tyrosine kinase Lck at 30 uM
Summary of the method: (§1)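 Kinase activity assayed with ATP at 100 µM, deliberately higher than usual assay ATP levels because the inhibitors are assumed ATP-competitive. Results are reported as percent inhibition of each kinase.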

[2] = target: RAF proto-oncogene serine/threonine-protein kinase (Homo sapiens) (UniProt P04049); experiment: Inhibition of human RAF proto-oncogene serine/threonine-protein kinase at 30 uM; summary of the method: as §1
RAF proto-oncogene serine/threonine-protein kinase (Homo sapiens), sequence (P04049 whole entry): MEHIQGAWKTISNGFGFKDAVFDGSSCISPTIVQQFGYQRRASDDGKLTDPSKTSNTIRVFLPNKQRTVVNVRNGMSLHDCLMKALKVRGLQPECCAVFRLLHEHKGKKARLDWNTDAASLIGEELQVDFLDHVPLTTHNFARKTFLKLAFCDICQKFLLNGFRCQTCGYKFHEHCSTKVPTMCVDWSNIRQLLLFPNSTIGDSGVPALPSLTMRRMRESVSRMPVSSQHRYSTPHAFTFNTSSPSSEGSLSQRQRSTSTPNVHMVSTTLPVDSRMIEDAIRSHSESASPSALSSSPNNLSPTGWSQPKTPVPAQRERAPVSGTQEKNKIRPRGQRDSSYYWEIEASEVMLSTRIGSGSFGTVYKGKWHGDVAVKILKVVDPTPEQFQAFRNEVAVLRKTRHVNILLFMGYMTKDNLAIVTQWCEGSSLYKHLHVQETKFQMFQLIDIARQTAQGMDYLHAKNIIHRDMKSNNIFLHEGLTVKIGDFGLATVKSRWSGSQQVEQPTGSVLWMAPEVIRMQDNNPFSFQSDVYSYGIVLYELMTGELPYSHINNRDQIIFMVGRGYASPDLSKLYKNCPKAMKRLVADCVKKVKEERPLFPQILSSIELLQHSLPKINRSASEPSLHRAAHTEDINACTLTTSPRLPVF

[3] = target: Mitogen-activated protein kinase 1 (Homo sapiens) (UniProt P28482); experiment: Inhibition of human Mitogen-activated protein kinase 2 at 30 uM; summary of the method: as §1
Mitogen-activated protein kinase 1 (Homo sapiens), sequence (P28482 whole entry): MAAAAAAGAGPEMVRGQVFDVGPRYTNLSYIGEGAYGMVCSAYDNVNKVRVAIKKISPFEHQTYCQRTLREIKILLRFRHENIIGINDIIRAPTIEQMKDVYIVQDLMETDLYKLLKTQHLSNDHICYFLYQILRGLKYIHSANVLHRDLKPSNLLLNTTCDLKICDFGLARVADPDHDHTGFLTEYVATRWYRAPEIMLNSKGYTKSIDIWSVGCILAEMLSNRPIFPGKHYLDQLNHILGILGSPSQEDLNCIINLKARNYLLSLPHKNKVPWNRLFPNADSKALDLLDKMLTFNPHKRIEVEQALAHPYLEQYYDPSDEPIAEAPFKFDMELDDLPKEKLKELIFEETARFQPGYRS

[4] = target: RAC-alpha serine/threonine-protein kinase (Homo sapiens) (UniProt P31749); experiment: Inhibition of human Protein kinase B alpha at 30 uM; summary of the method: as §1
[5] = target: cAMP-dependent protein kinase (PKA) (Homo sapiens) (UniProt P22694+P17612+P22612); experiment: Inhibition of human cAMP-dependent protein kinase (PKA); assay type: protein assay; set-up: concentration or dose not given beside the values; settings: concentration not given here
[6] = target: Mitogen-activated protein kinase 14 (Homo sapiens) (UniProt Q16539); experiment: Inhibition of human stress-activated protein kinase-2 alpha (p38 MAP-kinase) at 30 uM; summary of the method: as §1
Mitogen-activated protein kinase 14 (Homo sapiens), sequence (Q16539 whole entry): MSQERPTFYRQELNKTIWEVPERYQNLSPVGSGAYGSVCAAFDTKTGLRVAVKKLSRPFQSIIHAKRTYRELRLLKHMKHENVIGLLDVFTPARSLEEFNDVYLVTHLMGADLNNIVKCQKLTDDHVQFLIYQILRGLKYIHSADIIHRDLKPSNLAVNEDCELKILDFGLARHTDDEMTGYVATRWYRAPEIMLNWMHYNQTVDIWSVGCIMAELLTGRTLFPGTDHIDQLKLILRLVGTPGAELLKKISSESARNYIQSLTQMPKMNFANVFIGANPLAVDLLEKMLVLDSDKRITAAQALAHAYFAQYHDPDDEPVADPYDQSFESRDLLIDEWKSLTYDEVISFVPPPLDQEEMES

[7] = target: Mitogen-activated protein kinase 10 (Rattus norvegicus) (UniProt P49187); experiment: Inhibition of rat c-Jun N-terminal kinase-3 at 30 uM; summary of the method: as §1
[8] = target: Mitogen-activated protein kinase 8 (Homo sapiens) (UniProt P45983); experiment: Inhibition of human c-Jun N-terminal kinase-1 alpha-1 at 30 uM; summary of the method: as §1
Mitogen-activated protein kinase 8 (Homo sapiens), sequence (P45983 whole entry): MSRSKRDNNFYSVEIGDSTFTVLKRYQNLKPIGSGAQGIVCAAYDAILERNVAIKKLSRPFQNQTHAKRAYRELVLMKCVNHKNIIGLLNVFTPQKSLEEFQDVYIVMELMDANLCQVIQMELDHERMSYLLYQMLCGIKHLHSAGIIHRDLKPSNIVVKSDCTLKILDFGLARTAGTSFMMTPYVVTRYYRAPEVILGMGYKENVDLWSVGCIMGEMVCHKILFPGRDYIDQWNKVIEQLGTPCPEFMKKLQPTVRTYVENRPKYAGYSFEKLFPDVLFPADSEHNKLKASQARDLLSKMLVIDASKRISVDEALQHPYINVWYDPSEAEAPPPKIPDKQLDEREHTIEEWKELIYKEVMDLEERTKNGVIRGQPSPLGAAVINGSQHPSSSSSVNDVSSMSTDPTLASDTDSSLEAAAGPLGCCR

[9] = target: Ca2+/calmodulin-dependent protein kinase II (CaM kinase II) (Rattus norvegicus) (UniProt P11275+P08413+P15791+P11730); experiment: Inhibition of rat Calcium/calmodulin-dependent protein kinase type II at 30 uM; assay type: protein assay; summary of the method: as §1
[10] = target: Protein kinase C alpha type (Homo sapiens) (UniProt P17252); experiment: Inhibition of human Protein kinase C alpha; set-up: concentration or dose not given beside the values; settings: concentration not given here
[11] = target: Glycogen synthase kinase-3 beta (Homo sapiens) (UniProt P49841); experiment: Inhibition of human Glycogen synthase kinase-3 beta at 30 uM; summary of the method: as §1
[12] = target: Mitogen-activated protein kinase 9 (Homo sapiens) (UniProt P45984); experiment: Inhibition of human c-Jun N-terminal kinase-2 alpha-2 at 30 uM; summary of the method: as §1
Mitogen-activated protein kinase 9 (Homo sapiens), sequence (P45984 whole entry, looked up): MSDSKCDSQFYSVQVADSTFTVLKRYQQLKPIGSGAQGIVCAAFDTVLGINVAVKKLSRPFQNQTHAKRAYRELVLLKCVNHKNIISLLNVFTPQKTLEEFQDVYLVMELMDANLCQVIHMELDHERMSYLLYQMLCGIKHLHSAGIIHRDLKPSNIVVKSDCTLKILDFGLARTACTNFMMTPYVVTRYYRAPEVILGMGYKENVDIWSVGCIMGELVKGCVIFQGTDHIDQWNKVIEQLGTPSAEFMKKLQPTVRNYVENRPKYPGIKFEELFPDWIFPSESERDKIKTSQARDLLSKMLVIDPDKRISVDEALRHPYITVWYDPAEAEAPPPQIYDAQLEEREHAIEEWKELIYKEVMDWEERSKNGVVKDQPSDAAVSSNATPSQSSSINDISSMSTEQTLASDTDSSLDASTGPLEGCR

[13] = target: Rho-associated protein kinase 2 (Homo sapiens) (UniProt O75116); experiment: Inhibition of human Rho-dependent protein kinase-II at 30 uM
Rho-associated protein kinase 2 (Homo sapiens), sequence (O75116 whole entry, looked up): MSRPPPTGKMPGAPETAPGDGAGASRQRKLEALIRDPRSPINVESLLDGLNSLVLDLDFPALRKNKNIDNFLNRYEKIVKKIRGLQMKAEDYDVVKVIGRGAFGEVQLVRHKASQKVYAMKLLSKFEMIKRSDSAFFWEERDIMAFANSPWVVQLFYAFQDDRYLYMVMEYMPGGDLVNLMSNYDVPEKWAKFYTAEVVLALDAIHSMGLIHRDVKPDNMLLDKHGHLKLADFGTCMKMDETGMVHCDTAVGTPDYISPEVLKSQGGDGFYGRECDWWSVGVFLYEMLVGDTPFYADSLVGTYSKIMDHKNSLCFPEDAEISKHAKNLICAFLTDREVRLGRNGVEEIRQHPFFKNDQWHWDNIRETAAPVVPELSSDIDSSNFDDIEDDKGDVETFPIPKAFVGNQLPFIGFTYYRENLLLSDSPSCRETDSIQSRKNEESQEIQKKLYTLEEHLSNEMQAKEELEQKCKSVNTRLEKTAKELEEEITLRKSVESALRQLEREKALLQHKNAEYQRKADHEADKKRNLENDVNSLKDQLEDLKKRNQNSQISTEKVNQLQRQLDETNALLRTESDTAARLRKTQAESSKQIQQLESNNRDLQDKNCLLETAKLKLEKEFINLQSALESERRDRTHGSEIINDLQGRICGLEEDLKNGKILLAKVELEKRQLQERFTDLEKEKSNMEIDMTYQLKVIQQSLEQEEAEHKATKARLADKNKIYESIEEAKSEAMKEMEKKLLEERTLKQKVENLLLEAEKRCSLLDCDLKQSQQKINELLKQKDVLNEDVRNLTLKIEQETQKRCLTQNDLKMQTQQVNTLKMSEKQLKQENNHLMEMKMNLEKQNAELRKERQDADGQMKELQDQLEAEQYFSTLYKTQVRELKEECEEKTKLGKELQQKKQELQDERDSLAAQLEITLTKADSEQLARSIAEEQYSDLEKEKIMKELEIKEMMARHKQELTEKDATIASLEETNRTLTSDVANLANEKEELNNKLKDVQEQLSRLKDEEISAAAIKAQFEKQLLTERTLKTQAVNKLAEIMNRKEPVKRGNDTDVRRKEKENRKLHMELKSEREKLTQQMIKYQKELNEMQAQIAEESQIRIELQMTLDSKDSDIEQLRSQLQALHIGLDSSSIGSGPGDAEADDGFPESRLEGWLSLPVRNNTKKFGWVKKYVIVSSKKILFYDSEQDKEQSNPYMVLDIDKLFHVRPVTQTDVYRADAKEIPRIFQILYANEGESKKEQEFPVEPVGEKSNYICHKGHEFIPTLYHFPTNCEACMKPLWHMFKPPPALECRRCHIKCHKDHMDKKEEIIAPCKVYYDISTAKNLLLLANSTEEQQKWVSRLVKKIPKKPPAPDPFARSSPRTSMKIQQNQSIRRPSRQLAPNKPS

[14] = target: Dual specificity mitogen-activated protein kinase kinase 1 (Homo sapiens) (UniProt Q02750); experiment: Inhibition of human Mitogen activated protein kinase kinase 1 (MEK1) at 30 uM; summary of the method: as §1

Tyrosine-protein kinase Lck (Homo sapiens), sequence (P06239 2-509 limits assumed): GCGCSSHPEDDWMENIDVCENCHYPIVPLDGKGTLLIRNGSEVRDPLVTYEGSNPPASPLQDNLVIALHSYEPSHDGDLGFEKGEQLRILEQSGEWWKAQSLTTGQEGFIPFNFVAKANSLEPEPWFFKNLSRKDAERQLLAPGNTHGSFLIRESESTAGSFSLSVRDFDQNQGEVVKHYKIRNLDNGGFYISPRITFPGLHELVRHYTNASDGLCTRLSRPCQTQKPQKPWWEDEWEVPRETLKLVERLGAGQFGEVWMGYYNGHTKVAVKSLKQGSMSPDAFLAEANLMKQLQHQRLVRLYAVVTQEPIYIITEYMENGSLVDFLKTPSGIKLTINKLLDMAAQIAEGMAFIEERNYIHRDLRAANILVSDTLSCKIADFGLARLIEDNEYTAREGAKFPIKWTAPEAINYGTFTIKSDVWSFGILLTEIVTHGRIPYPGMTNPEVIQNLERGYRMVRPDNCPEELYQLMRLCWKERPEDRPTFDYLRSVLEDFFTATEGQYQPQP

| inhibition [1] | inhibition [2] | inhibition [3] | inhibition [4] | inhibition [5] | inhibition [6] | inhibition [7] | inhibition [8] | inhibition [9] | inhibition [10] | inhibition [11] | inhibition [12] | inhibition [13] | inhibition [14] | SMILES |
| --- | --- | --- | --- | --- | --- | --- | --- | --- | --- | --- | --- | --- | --- | --- |
| 30% | 4% | 0% | 10% | 4% | 44% | 10% | 0% | 12% | 15% | 4% | 1% | 0% | 1% | Cn1c(-c2ccc([S+](C)[O-])cc2)nc2c(Sc3ccc(F)cc3)ncnc21 (stereo unspecified) |
| 0% | 20% | 1% | 0% | 0% | 17% | 21% | 6% | 8% | 13% | 0% | 9% | 7% | 4% | Fc1ccc(Cn2cnc3ncnc(Cl)c32)cc1 |
| 52% | 43% | 2% | 0% | 0% | 79% | 5% | 2% | 3% | 15% | 4% | 6% | 42% | 36% | Fc1ccc(Sc2[nH]cnc3nccc2-3)cc1 |
| 5% | 9% | 0% | 0% | 0% | 16% | 14% | 5% | 12% | 8% | 3% | 3% | 10% | 1% | Cn1cnc2c(-c3ccc(F)cc3)ncnc21 |
| 22% | 16% | 0% | 0% | 0% | 8% | 9% | 0% | 9% | 16% | 5% | 0% | 0% | 7% | Nc1ncnc2c1ncn2Cc1ccc(F)cc1 |
| 19% | 14% | 17% | 0% | 14% | 7% | 10% | 0% | 0% | 6% | 0% | 0% | 28% | 9% | Nc1[nH]cnc2ncnc1-2 |
| 2% | 0% | 0% | 0% | 0% | 0% | 3% | 0% | 0% | 4% | 4% | 0% | 0% | 0% | c1ccc(-[n+]2c[nH]c3ncncc32)cc1 |
| 6% | 12% | 0% | 4% | 0% | 22% | 5% | 1% | 0% | 13% | 10% | 7% | 1% | 6% | Cn1cnc2c(SCc3ccccc3)ncnc21 |
| 5% | 16% | 8% | 11% | 0% | 21% | 9% | 10% | 5% | 12% | 14% | 6% | 6% | 7% | Cn1cnc2c(SCc3ccc(F)cc3)ncnc21 |
